# Data: ChEMBL document CHEMBL1649139, “A novel gene, erm(41), confers inducible macrolide resistance to clinical isolates of Mycobacterium abscessus but is absent from Mycobacterium chelonae” (2009)
# Experiments:
# Type in all cases: functional
# [1] = test system: Mycobacteroides abscessus; assay: Antimicrobial activity against Mycobacterium abscessus isolate MC724 at day 14 by broth microdilution method; settings: isolate MC724, 336 h
# Outline: (§1)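 Clarithromycin MIC by broth microdilution following CLSI guidelines. Before testing, organisms were preincubated for 3 days in medium alone or in clarithromycin or erythromycin (0.01–1 μg/ml), long enough for at least two generations judged by turbidity increase. MICs were read on day 3 and again on extended incubation out to day 14.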
# [2] = test system: Mycobacteroides abscessus; assay: Antimicrobial activity against Mycobacterium abscessus isolate MC879 at day 5 preincubated with 0.1 ug/ml erythromycin for 3 days by broth microdilution method
# Outline: (§2)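 Clinical M. abscessus isolates were preincubated for 3 days, either in medium alone or in clarithromycin or erythromycin at 0.01 to 1 μg/ml, allowing at least two generations of growth judged by turbidity. The clarithromycin MIC was then determined by CLSI-conforming broth microdilution, with plates read on day 3 and on extended incubation (days 5 to 14).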
# [3] = test system: Mycobacteroides abscessus; assay: Antimicrobial activity against Mycobacterium abscessus isolate MC958 at day 5 preincubated with 0.1 ug/ml erythromycin for 3 days by broth microdilution method; outline: as §2
# [4] = test system: Mycobacteroides abscessus; assay: Antimicrobial activity against Mycobacterium abscessus isolate MC958 at day 5 by broth microdilution method; settings: isolate MC958, 120 h
# Outline: (§3)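 Clarithromycin MIC by broth microdilution following CLSI guidelines. Organisms were preincubated […], for 3 days before the assay. This allowed at least two generations, judged by the rise in turbidity. The MIC was read at the stated day, with incubation extended from day 3 to as long as 14 days.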
# [5] = test system: Mycobacteroides abscessus; assay: Antimicrobial activity against Mycobacterium abscessus isolate MC1082 at day 3 preincubated with 0.1 ug/ml for 3 days by broth microdilution method
# Outline: (§4)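 Clarithromycin MIC by CLSI-conforming broth microdilution. Before testing, cultures were preincubated for 3 days, either in medium alone or in clarithromycin or erythromycin (tested range 0.01–1 μg/ml). Preincubation ran for at least two generations, judged by turbidity increase. Plates were read on day 3 and on extended incubation at days 5 to 14.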
# [6] = test system: Mycobacteroides abscessus; assay: Antimicrobial activity against Mycobacterium abscessus isolate MAB30 at day 14 preincubated with 0.1 ug/ml for 3 days by broth microdilution method; outline: as §4
# [7] = test system: Mycobacteroides abscessus; assay: Antimicrobial activity against Mycobacterium abscessus isolate MC720 at day 14 preincubated with 0.1 ug/ml erythromycin for 3 days by broth microdilution method; outline: as §1
# [8] = test system: Mycobacteroides abscessus; assay: Antimicrobial activity against Mycobacterium abscessus isolate MC879 at day 14 preincubated with 0.1 ug/ml erythromycin for 3 days by broth microdilution method
# Outline: (§5)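 To test inducible resistance, cultures were preincubated for 3 days in clarithromycin or erythromycin, within 0.01–1 μg/ml. The period was set so cultures passed at least two generations, judged by turbidity increase. Clarithromycin MIC was then determined by CLSI-conforming broth microdilution and read on the stated day, from day 3 up to 14.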
# [9] = test system: Mycolicibacterium smegmatis; assay: Antimicrobial activity against Mycobacterium smegmatis transformed with erm allele Mycobacterium abscessus isolate MC879-2 by broth microdilution method
# [10] = test system: Mycobacteroides abscessus; assay: Antimicrobial activity against Mycobacterium abscessus isolate MC879-2 at day 7 preincubated with 0.1 ug/ml for 3 days by broth microdilution method
# [11] = test system: Mycobacteroides abscessus; assay: Antimicrobial activity against Mycobacterium abscessus isolate MC1448 at day 14 by broth microdilution method; settings: isolate MC1448, 336 h; outline: as §4
# [12] = test system: Mycolicibacterium smegmatis; assay: Antimicrobial activity against Mycobacterium smegmatis transformed with erm allele Mycobacterium abscessus isolate MC1082 preincubated with 2 ug/ml erythromycin for 20 to 24 hrs by broth microdilution method
# [13] = test system: Mycobacteroides abscessus; assay: Antimicrobial activity against Mycobacterium abscessus isolate MC723 at day 3 preincubated with 0.1 ug/ml for 3 days by broth microdilution method; outline: as §1
# [14] = test system: Mycobacteroides abscessus; assay: Antimicrobial activity against Mycobacterium abscessus isolate MC879 on day 10 by broth microdilution method; settings: isolate MC879, 240 h
# [15] = test system: Mycobacteroides abscessus; assay: Antimicrobial activity against Mycobacterium abscessus isolate MC879-2 at day 5 preincubated with 0.1 ug/ml for 3 days by broth microdilution method
# [16] = test system: Mycobacteroides abscessus; assay: Antimicrobial activity against Mycobacterium abscessus isolate MC958 at day 7 preincubated with 0.1 ug/ml erythromycin for 3 days by broth microdilution method
# [17] = test system: Mycobacteroides abscessus; assay: Antimicrobial activity against Mycobacterium abscessus isolate MC1028 at day 7 by broth microdilution method; settings: isolate MC1028, 168 h; outline: as §4
# [18] = test system: Mycolicibacterium smegmatis; assay: Antimicrobial activity against Mycobacterium smegmatis transformed with erm allele Mycobacterium abscessus isolate MAB30 preincubated with 2 ug/ml erythromycin for 20 to 24 hrs by broth microdilution method
# [19] = test system: Mycobacteroides abscessus; assay: Antimicrobial activity against Mycobacterium abscessus isolate MC719 at day 7 by broth microdilution method; settings: isolate MC719, 168 h; outline: as §2
# [20] = test system: Mycobacteroides abscessus; assay: Antimicrobial activity against Mycobacterium abscessus isolate MC958 at day 14 by broth microdilution method; settings: isolate MC958, 336 h; outline: as §3
# [21] = test system: Mycobacteroides abscessus; assay: Antimicrobial activity against Mycobacterium abscessus isolate MC724 at day 7 preincubated with 0.1 ug/ml for 3 days by broth microdilution method; outline: as §5
# [22] = test system: Mycobacteroides abscessus; assay: Antimicrobial activity against Mycobacterium abscessus isolate MC879 on day 4 by broth microdilution method; settings: isolate MC879, 96 h
# [23] = test system: Mycobacteroides abscessus; assay: Antimicrobial activity against Mycobacterium abscessus isolate MC720 at day 7 by broth microdilution method; settings: isolate MC720, 168 h; outline: as §2
# [24] = test system: Mycobacteroides abscessus; assay: Antimicrobial activity against Mycobacterium abscessus isolate MC724 at day 3 by broth microdilution method; settings: isolate MC724, 72 h; outline: as §3
# [25] = test system: Mycolicibacterium smegmatis; assay: Antimicrobial activity against Mycobacterium smegmatis transformed with erm allele Mycobacterium abscessus isolate MC720 by broth microdilution method
# [26] = test system: Mycobacteroides abscessus; assay: Antimicrobial activity against Mycobacterium abscessus isolate MC879-2 at day 14 by broth microdilution method; settings: isolate MC879-2, 336 h
# [27] = test system: Mycobacteroides abscessus; assay: Antimicrobial activity against Mycobacterium abscessus isolate MC879-2 at day 5 preincubated with 0.1 ug/ml erythromycin for 3 days by broth microdilution method
# [28] = test system: Mycobacteroides abscessus; assay: Antimicrobial activity against Mycobacterium abscessus isolate MAB30 at day 7 preincubated with 0.1 ug/ml erythromycin for 3 days by broth microdilution method; outline: as §4
# [29] = test system: Mycobacteroides abscessus; assay: Antimicrobial activity against Mycobacterium abscessus isolate MAB30 at day 9 preincubated with 0.1 ug/ml erythromycin for 3 days by broth microdilution method; outline: as §4
# [30] = test system: Mycolicibacterium smegmatis; assay: Antimicrobial activity against Mycobacterium smegmatis transformed with erm allele Mycobacterium abscessus isolate MC879 preincubated with 2 ug/ml erythromycin for 20 to 24 hrs by broth microdilution method
# [31] = test system: Mycobacteroides abscessus; assay: Antimicrobial activity against Mycobacterium abscessus isolate MC724 at day 7 preincubated with 0.1 ug/ml erythromycin for 3 days by broth microdilution method; outline: as §5
# [32] = test system: Mycobacteroides abscessus; assay: Antimicrobial activity against Mycobacterium abscessus isolate MC1028 at day 3 preincubated with 0.1 ug/ml erythromycin for 3 days by broth microdilution method; outline: as §4
# [33] = test system: Mycobacteroides abscessus; assay: Antimicrobial activity against Mycobacterium abscessus isolate MC720 at day 14 by broth microdilution method; settings: isolate MC720, 336 h; outline: as §1
# [34] = test system: Mycobacteroides abscessus; assay: Antimicrobial activity against Mycobacterium abscessus isolate MC724 at day 5 by broth microdilution method; settings: isolate MC724, 120 h; outline: as §3
# [35] = test system: Mycobacteroides abscessus; assay: Antimicrobial activity against Mycobacterium abscessus isolate MC1028 at day 7 preincubated with 0.1 ug/ml for 3 days by broth microdilution method; outline: as §4
structure (smiles),measurement,setting,value
CC[C@H]1OC(=O)[C@H](C)[C@@H](O[C@H]2C[C@@](C)(OC)[C@@H](O)[C@H](C)O2)[C@H](C)[C@@H](O[C@@H]2O[C@H](C)C[C@H](N(C)C)[C@H]2O)[C@](C)(OC)C[C@@H](C)C(=O)[C@H](C)[C@@H](O)[C@]1(C)O [CLARITHROMYCIN],MIC,[1],> 32 µg/mL
same,MIC,[2],4 µg/mL
same,MIC,[3],4 µg/mL
same,MIC,[4],1 µg/mL
same,MIC,[5],≤ 0.5 µg/mL
same,MIC,[6],≤ 0.5 µg/mL
same,MIC,[7],> 32 µg/mL
same,MIC,[8],> 32 µg/mL
same,MIC,[9],2 µg/mL
same,MIC,[10],> 32 µg/mL
same,MIC,[11],> 32 µg/mL
same,MIC,[12],≤ 0.5 µg/mL
same,MIC,[13],≤ 0.5 µg/mL
same,MIC,[14],32 µg/mL
same,MIC,[15],> 32 µg/mL
same,MIC,[16],> 32 µg/mL
same,MIC,[17],≤ 0.5 µg/mL
same,MIC,[18],≤ 0.5 µg/mL
same,MIC,[19],8 µg/mL
same,MIC,[20],> 32 µg/mL
same,MIC,[21],> 32 µg/mL
same,MIC,[22],≤ 2 µg/mL
same,MIC,[23],8 µg/mL
same,MIC,[24],≤ 0.5 µg/mL
same,MIC,[25],2 µg/mL
same,MIC,[26],> 32 µg/mL
same,MIC,[27],> 32 µg/mL
same,MIC,[28],≤ 0.5 µg/mL
same,MIC,[29],≤ 0.5 µg/mL
same,MIC,[30],16 µg/mL
same,MIC,[31],> 32 µg/mL
same,MIC,[32],≤ 0.5 µg/mL
same,MIC,[33],> 32 µg/mL
same,MIC,[34],1 µg/mL
same,MIC,[35],≤ 0.5 µg/mL
